This note sets out measurements from PMC10213863 (Cell Reports Medicine, 2023).

Common to all, as to assay type: cell-based
The target in test [1] is T1, TLR7 (Homo sapiens, UniProt Q9NYK1).
T1 sequence (Q9NYK1 27-1049): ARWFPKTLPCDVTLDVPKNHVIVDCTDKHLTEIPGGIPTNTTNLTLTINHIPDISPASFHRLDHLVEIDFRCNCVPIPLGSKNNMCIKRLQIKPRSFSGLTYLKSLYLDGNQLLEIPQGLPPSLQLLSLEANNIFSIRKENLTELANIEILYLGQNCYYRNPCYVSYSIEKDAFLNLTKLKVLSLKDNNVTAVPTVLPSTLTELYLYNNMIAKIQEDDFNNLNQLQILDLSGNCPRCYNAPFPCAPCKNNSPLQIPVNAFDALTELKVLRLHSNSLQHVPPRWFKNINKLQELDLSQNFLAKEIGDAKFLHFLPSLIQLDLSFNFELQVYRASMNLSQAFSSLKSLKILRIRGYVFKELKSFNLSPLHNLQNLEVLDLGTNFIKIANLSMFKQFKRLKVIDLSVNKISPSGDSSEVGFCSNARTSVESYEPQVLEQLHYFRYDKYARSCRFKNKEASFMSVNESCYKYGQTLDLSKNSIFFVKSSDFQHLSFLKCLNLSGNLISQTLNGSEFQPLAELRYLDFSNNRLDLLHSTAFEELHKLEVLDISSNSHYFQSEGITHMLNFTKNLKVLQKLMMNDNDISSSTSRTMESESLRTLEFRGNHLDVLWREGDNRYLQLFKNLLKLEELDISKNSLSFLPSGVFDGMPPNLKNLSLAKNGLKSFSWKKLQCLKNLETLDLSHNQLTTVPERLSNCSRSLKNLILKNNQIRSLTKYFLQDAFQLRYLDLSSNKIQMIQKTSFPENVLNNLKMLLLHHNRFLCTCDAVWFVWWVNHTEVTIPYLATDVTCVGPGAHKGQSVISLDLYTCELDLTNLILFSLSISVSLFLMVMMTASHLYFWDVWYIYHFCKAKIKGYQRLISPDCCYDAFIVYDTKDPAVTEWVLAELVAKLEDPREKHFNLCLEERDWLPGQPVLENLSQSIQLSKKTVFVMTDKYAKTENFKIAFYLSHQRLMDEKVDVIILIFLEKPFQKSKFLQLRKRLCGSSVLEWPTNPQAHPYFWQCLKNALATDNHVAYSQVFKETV
The test can be described thus: Ramos Blue NF-κB/AP-1 reporter B cell line, TLR7 stimulation. Conditions: Ramos cells, mean ± SD. In short, it runs like this:
(§1)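 Ramos Blue B reporter cells were pre-treated 30 min at 37°C, 5% CO2 with increasing concentrations of test compound or 0.25% v/v DMSO. They were then stimulated with the respective agonist, and reporter activity was read.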

A further test deals with TLR7/8 (Homo sapiens, UniProt Q9NR97). The test can be described thus: Human neutrophil ROS production, R848 stimulation.
In test [2] the target is T1, TLR7. The test can be described thus: Isolated human pDC assay, ssRNA-driven IFN-α. Conditions: fixed dose of MHV370. An outline of the steps: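 pDCs were negatively enriched from PBMCs and resuspended in RPMI1640 with 10 ng/mL recombinant human IL-3. They were pre-treated 30 min with test compound or 0.25% v/v DMSO. Stimulation was 20 h at 37°C, 5% CO2 with ssRNA40 (10 μg/mL plus 25 μg/mL DOTAP) or ODN2216 (0.3 μM). IFN-α in supernatants was read by AlphaLisa; viability by CellTiter-Glo.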

In another test the target is T2, TLR8 (Homo sapiens, UniProt Q9NR97).
T2 sequence (Q9NR97 27-1041): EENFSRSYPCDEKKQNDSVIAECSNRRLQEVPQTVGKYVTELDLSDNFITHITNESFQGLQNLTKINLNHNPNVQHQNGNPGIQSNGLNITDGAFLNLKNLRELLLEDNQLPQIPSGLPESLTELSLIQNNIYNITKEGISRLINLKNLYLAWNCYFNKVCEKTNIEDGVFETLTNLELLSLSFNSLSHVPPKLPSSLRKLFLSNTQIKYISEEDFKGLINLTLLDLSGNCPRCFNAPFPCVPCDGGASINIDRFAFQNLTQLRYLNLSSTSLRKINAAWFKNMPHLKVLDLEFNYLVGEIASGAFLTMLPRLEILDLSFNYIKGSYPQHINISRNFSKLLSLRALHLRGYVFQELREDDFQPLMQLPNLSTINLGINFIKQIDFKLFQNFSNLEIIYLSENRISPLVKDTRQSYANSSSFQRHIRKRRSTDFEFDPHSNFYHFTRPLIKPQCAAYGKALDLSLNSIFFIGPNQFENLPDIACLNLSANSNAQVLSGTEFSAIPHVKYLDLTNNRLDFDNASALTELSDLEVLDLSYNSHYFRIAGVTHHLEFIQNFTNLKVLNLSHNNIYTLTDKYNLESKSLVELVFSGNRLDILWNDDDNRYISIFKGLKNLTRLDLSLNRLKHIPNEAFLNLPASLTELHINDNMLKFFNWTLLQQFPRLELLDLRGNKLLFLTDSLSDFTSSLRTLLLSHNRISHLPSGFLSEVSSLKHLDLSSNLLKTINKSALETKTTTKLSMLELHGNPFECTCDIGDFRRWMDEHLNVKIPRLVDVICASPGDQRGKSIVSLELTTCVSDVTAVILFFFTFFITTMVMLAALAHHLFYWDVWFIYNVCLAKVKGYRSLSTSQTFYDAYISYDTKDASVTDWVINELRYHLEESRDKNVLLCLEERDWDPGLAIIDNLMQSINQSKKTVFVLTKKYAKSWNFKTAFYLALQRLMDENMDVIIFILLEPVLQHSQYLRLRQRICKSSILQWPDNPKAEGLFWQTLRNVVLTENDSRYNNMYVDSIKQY
The test can be described thus: Human neutrophil ROS production, TL8-506 stimulation. In short, it runs like this: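 Cells were pre-treated 30 min with increasing concentrations of test compound or 0.1% v/v DMSO. They were then stimulated 30 min at 37°C, 5% CO2 with TL8-506 or PMA (50 ng/mL). ROS was detected with 2 μM dihydrorhodamine for 15 min at 37°C and read by flow cytometry. Signals were normalized to vehicle; viability was checked by CellTiter-Glo.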

For the next test, the target named is TLR4 (Homo sapiens, UniProt O00206). In words: Human PBMC cytokine secretion, TLR4 agonist. Conditions: human PBMCs; up to 10 μM; n = 5 donors. In short, it runs like this: (§2)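 Human PBMCs were pre-incubated 30 min with test compound, then stimulated with the respective TLR or IL-1R agonist at doses from earlier work. Cytokines in supernatants were quantified by immunoassay. Viability across the dose range was checked by CellTiter-Glo.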
Sequence of TLR4 (O00206 24-839): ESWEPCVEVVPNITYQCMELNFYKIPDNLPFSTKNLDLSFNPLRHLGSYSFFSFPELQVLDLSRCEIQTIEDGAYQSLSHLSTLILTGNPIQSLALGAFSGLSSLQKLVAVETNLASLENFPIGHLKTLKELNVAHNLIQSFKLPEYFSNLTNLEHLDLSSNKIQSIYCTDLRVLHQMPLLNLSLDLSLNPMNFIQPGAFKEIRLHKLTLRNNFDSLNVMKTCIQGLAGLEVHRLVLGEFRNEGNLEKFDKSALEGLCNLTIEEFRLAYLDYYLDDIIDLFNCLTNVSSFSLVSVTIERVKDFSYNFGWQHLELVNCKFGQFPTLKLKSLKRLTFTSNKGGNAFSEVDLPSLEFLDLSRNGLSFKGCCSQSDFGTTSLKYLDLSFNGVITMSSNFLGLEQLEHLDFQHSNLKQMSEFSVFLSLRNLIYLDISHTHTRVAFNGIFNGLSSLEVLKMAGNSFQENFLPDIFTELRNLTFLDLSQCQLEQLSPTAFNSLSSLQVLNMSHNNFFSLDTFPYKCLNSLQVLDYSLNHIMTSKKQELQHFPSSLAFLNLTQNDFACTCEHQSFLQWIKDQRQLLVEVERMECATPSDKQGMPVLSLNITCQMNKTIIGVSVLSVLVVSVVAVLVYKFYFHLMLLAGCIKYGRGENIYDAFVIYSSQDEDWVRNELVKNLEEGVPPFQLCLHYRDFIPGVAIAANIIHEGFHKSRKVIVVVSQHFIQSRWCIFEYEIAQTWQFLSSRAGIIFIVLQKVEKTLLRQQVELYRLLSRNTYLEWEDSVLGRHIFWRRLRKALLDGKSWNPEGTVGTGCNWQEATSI
Sequence of TLR4 (Q9Y6Y9 19-160 partner): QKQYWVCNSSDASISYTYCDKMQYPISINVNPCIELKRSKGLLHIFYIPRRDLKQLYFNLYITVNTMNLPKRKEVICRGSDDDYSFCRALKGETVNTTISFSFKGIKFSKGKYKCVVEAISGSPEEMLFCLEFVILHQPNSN

The target in a further test is TLR3 (Homo sapiens, UniProt O15455). The test can be described thus: Ramos Blue reporter B cell line, Poly. The note with it: Ramos cells; Poly(I:C) stimulation. An outline of the steps: as §1
Sequence of TLR3 (O15455 24-904): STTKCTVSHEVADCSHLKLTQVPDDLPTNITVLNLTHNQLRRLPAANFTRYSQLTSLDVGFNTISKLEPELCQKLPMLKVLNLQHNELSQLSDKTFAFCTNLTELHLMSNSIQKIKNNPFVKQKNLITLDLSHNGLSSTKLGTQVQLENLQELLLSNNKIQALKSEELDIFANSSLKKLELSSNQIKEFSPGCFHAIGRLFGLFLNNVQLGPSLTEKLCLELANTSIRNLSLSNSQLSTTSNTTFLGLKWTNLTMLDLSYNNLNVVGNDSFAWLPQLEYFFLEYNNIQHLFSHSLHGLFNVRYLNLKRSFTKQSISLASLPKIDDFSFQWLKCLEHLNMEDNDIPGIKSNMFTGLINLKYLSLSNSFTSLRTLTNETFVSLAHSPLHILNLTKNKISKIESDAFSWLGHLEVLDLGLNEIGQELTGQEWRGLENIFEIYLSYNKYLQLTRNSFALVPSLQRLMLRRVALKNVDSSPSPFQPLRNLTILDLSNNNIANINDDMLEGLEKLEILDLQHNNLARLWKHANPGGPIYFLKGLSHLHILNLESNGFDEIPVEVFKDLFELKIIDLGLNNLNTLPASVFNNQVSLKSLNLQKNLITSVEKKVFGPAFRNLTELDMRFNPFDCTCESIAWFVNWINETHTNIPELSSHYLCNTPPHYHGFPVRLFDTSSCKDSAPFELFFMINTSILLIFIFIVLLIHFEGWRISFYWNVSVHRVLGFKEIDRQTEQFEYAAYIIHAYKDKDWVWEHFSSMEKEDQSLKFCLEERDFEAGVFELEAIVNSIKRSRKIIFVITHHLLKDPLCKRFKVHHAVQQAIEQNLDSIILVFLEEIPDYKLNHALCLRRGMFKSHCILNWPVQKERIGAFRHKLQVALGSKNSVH
A further test addresses TLR5 (Homo sapiens, UniProt O60602). The test can be described thus: Human PBMC cytokine secretion, TLR5 agonist. Conditions: human PBMCs; up to 10 μM; n = 5 donors, data not shown. In short, it runs like this: as §2

Read-outs that look alike come from different tables or passages of the source.

Sequence of TLR5 (O60602 21-858): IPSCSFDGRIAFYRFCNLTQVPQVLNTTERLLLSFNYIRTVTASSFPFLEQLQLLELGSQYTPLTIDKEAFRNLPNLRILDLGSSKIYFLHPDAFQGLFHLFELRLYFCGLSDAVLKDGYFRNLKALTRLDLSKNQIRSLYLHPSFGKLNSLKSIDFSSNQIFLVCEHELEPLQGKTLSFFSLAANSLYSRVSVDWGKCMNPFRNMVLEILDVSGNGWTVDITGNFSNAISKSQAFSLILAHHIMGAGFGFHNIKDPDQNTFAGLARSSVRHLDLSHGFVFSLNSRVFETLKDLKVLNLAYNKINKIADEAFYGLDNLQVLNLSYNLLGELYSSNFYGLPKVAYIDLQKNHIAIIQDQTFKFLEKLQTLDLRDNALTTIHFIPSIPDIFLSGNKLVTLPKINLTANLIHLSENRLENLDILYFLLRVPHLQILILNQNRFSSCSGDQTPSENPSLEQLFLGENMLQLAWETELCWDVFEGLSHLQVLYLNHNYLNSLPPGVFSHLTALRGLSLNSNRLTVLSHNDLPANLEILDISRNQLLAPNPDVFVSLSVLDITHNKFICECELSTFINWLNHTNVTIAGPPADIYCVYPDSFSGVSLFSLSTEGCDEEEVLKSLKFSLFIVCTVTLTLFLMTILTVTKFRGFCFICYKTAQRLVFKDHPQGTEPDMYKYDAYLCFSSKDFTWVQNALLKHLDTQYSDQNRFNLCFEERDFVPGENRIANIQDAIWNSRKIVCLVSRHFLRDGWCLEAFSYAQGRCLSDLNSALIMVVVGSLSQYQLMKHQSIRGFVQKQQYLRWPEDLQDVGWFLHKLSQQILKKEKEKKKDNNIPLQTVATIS

The term IC50 denotes the point on the concentration scale where inhibition reaches its midpoint. As for `Cc1cc(N2CCc3c(c(C)nn3CC34CCC(NC(=O)[C@@H]5COCCN5)(CC3)CC4)C2)c2cnn(C)c2n1` [MHV370, (S)-N-(4-((5-(1,6-dimethyl-1H-pyrazolo[3,4-b]pyridin-4-yl)-3-methyl-4,5,6,7-tetrahydro-1H-pyrazolo[4,3-c]pyridin-1-yl)methyl)bicyclo[2.2.2]octan-1-yl)morpholine-3-carboxamide], the IC50 against TLR7 [1] (IC50, CL307-driven reporter gene activity, CL307) was 15 ± 10 nM; on TLR7 [1] (read-out: IC50, R848-driven reporter gene activity, R848), 7 ± 0.1 nM; on TLR7/8 it was 3.8 ± 0.8 nM; against TLR8, 5.2 ± 1.5 nM. Also, at TLR7 [2], the “ssRNA-driven IFN-α responses from pDCs” value was “blocked”. Also, the “interference with cytokine secretion, TLR4 agonist” value on TLR4 is listed as “did not significantly interfere”. Also, the “inhibitory activity against TLR3” value against TLR3 is given as “no or very limited inhibitory activity”. Also, the “interference with cytokine secretion, TLR5 agonist” value at TLR5 is recorded as “did not significantly interfere”.
